Assay results taken from ChEMBL document CHEMBL1125136, “Quinolone antibacterial agents substituted at the 7-position with spiroamines. Synthesis and structure-activity relationships” (1990).
In brackets after ≈: the same amount, converted by molar mass.

Columns and labels:
Escherichia coli [1] = test: In vivo protective dose for mouse protection assay in Escherichia coli Vogel after peroral administration; assay type: functional; details: po, read-out: PD50
In short: (§1)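 Female Charles River CD-1 mice were given an acute, lethal, systemic infection. A single dose of compound was given at the time of challenge, by the route stated in the line, with 16 animals per dose level. The read-out is the median protective dose (PD50, mg/kg). Per the footnote, values come from 16 animals per test, with a mean variation of ±34%.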

Escherichia coli [2] = test: In vivo protective dose was determined in mouse protection assay in Escherichia coli Vogel after subcutaneous administration; assay type: functional; details: sc, read-out: PD50; in short: as §1
Enterobacter cloacae = test: Evaluated for minimum inhibitory concentration against gram-negative bacteria Enterobacter cloacae HA 2646; assay type: functional
Escherichia coli [3] = test: Evaluated for minimum concentration needed to produce linear DNA at an intensity relative to oxolinic acid at 10 mg/mL. by gyrase mediated cleavage of DNA in Escherichia coli 560.; assay type: functional; details: read-out: MIC
Escherichia coli [4] = test: Evaluated for minimum inhibitory concentration against gram-negative bacteria Escherichia coli Vogel; assay type: functional
In short: (§2)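 Broth microdilution MIC by standard technique. Values come from duplicate experiments and are stated as accurate to ±50%.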

Klebsiella pneumoniae = test: Evaluated for minimum inhibitory concentration against gram-negative bacteria Klebsiella pneumoniae MGH-2; assay type: functional; in short: as §2
Pseudomonas aeruginosa [5] = test: Evaluated for minimum inhibitory concentration against gram-negative bacteria Pseudomonas aeruginosa UI-18; assay type: functional; in short: as §2
Pseudomonas = test: Evaluated for minimum inhibitory concentration against gram-negative bacteria Pseudomonas rettgeri H1771; assay type: functional; in short: as §2
Pseudomonas aeruginosa [6] = test: In vivo protective dose was determined against Pseudomonas aeruginosa UI-18. after peroral administration; assay type: functional; details: po, read-out: PD50; in short: as §1
Pseudomonas aeruginosa [7] = test: In vivo protective dose was determined against Pseudomonas aeruginosa UI-18. after subcutaneous administration; assay type: functional; details: sc, read-out: PD50; in short: as §1
[8] = Evaluated for minimum inhibitory concentration against […] bacteria […] SV-1; assay type: functional; in short: as §2
Staphylococcus aureus [9] = test: In vivo protective dose was determined against Staphylococcus aureus VC76 after peroral administration; assay type: functional; details: po, read-out: PD50; in short: as §1
Staphylococcus aureus [10] = test: In vivo protective dose was determined against Staphylococcus aureus VC76. after subcutaneous administration; assay type: functional; details: sc, read-out: PD50; in short: as §1
Staphylococcus aureus [11] = test: Evaluated for minimum inhibitory concentration against […] bacteria Staphylococcus aureus H228; assay type: functional; in short: as §2
Staphylococcus aureus [12] = test: Evaluated for minimum inhibitory concentration against […] bacteria Staphylococcus aureus UC-76; assay type: functional; in short: as §2
Streptococcus pyogenes [13] = test: In vivo protective dose was determined against Streptococcus pyogenes after peroral administration; details: po, read-out: PD50
Streptococcus pyogenes [14] = test: In vivo protective dose was determined against Streptococcus pyogenes after subcutaneous administration; details: sc, read-out: PD50
Streptococcus pneumoniae [15] = test: In vivo protective dose was determined against Streptococcus pneumoniae SV-1 after peroral administration; details: po, read-out: PD50
Streptococcus pyogenes [16] = test: Evaluated for minimum inhibitory concentration against gram-positive bacteria Streptococcus pyogenes C203
Enterococcus faecalis [17] = test: Evaluated for minimum inhibitory concentration against gram-positive bacteria Staphylococcus faecalis MGH-2
Streptococcus pneumoniae [18] = test: In vivo protective dose was determined against Streptococcus pneumoniae SV-1 after subcutaneous administration; details: sc, read-out: PD50
Escherichia coli [19] = test: `Evaluated for minimum concentration needed to produce linear DNA at an intensity relative to oxolinic acid at 10 mg/mL. by gyrase mediated cleavage of DNA in Escherichia coli 560.; assay type: functional
In short: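 DNA gyrase isolated from Escherichia coli. The read-out is the minimum drug concentration (μg/mL) that induces gyrase-mediated DNA cleavage, giving linear DNA at an intensity relative to oxolinic acid at 10 mg/mL.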

Pseudomonas aeruginosa [20] = test: Evaluated for minimum inhibitory concentration against gram-negative bacteria Pseudomonas aeruginosa UI-18
Enterococcus faecalis [21] = test: Evaluated for minimum inhibitory concentration against […] bacteria, Staphylococcus faecalis MGH-2; assay type: functional; in short: as §2

Structure (SMILES) | ED50 (Escherichia coli [1]) [mg/kg] | ED50 (Escherichia coli [2]) [mg/kg] | MIC (Enterobacter cloacae) [µg/mL] | minimum concentration for gyrase-mediated DNA cleavage (Escherichia coli [3]) [µg/mL] | MIC (Escherichia coli [4]) [µg/mL] | MIC (Klebsiella pneumoniae) [µg/mL] | MIC (Pseudomonas aeruginosa [5]) [µg/mL] | MIC (Pseudomonas) [µg/mL] | ED50 (Pseudomonas aeruginosa [6]) [mg/kg] | ED50 (Pseudomonas aeruginosa [7]) [mg/kg] | MIC [8] [µg/mL] | ED50 (Staphylococcus aureus [9]) [mg/kg] | MIC (Staphylococcus aureus [11]) [µg/mL] | MIC (Staphylococcus aureus [12]) [µg/mL] | ED50 (Streptococcus pyogenes [13]) [mg/kg] | ED50 (Streptococcus pyogenes [14]) [mg/kg] | ED50 (Streptococcus pneumoniae [15]) [mg/kg] | MIC (Streptococcus pyogenes [16]) [µg/mL] | MIC (Enterococcus faecalis [17]) [µg/mL] | ED50 (Streptococcus pneumoniae [18]) [mg/kg] | other results
CCn1cc(C(=O)O)c(=O)c2cc(F)c(N3CCC4(CCN(C)C4)C3)c(F)c21 (centres undefined) | 8.4 | 3.4 | 0.1 (≈ 0.255 µM) | 1 | 0.006 (≈ 0.0153 µM) | 0.1 (≈ 0.255 µM) | 0.8 (≈ 2.04 µM) | 0.8 (≈ 2.04 µM) | 140 | 70 | 0.4 (≈ 1.02 µM) | 9 | 0.1 (≈ 0.255 µM) | 0.006 (≈ 0.0153 µM) | 38 | 27 | 43 | 0.2 (≈ 0.511 µM) | 0.1 (≈ 0.255 µM) | 11 | ED50 (Staphylococcus aureus [10]): 4 mg/kg
CCN1CCC2(CCN(c3c(F)cc4c(=O)c(C(=O)O)cn(CC)c4c3F)C2)C1 (centres undefined) | 13 | 6 | 0.4 (≈ 0.987 µM) | 5 | 0.2 (≈ 0.493 µM) | 0.2 (≈ 0.493 µM) | 3.1 (≈ 7.65 µM) | 1.6 (≈ 3.95 µM) | > 100 | 180 | 0.8 (≈ 1.97 µM) |  | 0.2 (≈ 0.493 µM) | 0.1 (≈ 0.247 µM) | 70 | 38 | 68 | 0.4 (≈ 0.987 µM) | 0.2 (≈ 0.493 µM) | 43 | 
CCN1CCC2(CCN(c3nc4c(cc3F)c(=O)c(C(=O)O)cn4CC)C2)C1 (centres undefined) | 10.3 | 15 | 1.6 (≈ 4.12 µM) |  | 0.4 (≈ 1.03 µM) | 0.4 (≈ 1.03 µM) | 3.1 (≈ 7.98 µM) | 6.3 (≈ 16.2 µM) |  |  | 1.6 (≈ 4.12 µM) |  | 0.4 (≈ 1.03 µM) | 0.2 (≈ 0.515 µM) |  |  |  | 1.6 (≈ 4.12 µM) | 0.8 (≈ 2.06 µM) |  | MIC (Escherichia coli [19]): 5 µg/mL (≈ 12.9 µM)
CC1COc2c(N3CCC4(CCN(C)C4)C3)c(F)cc3c(=O)c(C(=O)O)cn1c23 (centres undefined) | 14 | 4.5 | 0.2 (≈ 0.498 µM) | 1 | 0.025 (≈ 0.0623 µM) | 0.1 (≈ 0.249 µM) | 0.8 (≈ 1.99 µM) | 0.4 (≈ 0.996 µM) | 200 | 56 | 0.2 (≈ 0.498 µM) | 12.5 | 0.1 (≈ 0.249 µM) | 0.006 (≈ 0.0149 µM) | 31 | 6 | 63 | 0.1 (≈ 0.249 µM) | 0.1 (≈ 0.249 µM) | 11.5 | ED50 (Staphylococcus aureus [10]): 2.1 mg/kg
CN1CCC2(CCN(c3c(F)cc4c(=O)c(C(=O)O)cn(C5CC5)c4c3F)C2)C1 (centres undefined) | 5 | 2 | 0.05 (≈ 0.124 µM) | 0.5 | 0.05 (≈ 0.124 µM) | 0.1 (≈ 0.248 µM) |  | 0.2 (≈ 0.496 µM) |  |  | 0.05 (≈ 0.124 µM) |  | 0.25 (≈ 0.62 µM) | 0.013 (≈ 0.0322 µM) |  |  |  | 0.05 (≈ 0.124 µM) | 0.1 (≈ 0.248 µM) |  | MIC (Pseudomonas aeruginosa [20]): 0.8 µg/mL (≈ 1.98 µM)
CCn1cc(C(=O)O)c(=O)c2cc(F)c(N3CCCC4(CCCNC4)C3)c(F)c21 (centres undefined) |  |  | 6.3 (≈ 15.5 µM) | 7.5 | 3.1 (≈ 7.65 µM) | 6.3 (≈ 15.5 µM) | 12.5 (≈ 30.8 µM) | 25 (≈ 61.7 µM) |  |  | 6.3 (≈ 15.5 µM) |  | 3.1 (≈ 7.65 µM) | 0.4 (≈ 0.987 µM) |  |  |  | 3.1 (≈ 7.65 µM) |  |  | MIC (Enterococcus faecalis [21]): 3.1 µg/mL (≈ 7.65 µM)
CCn1cc(C(=O)O)c(=O)c2cc(F)c(N3CCC4(CCN(C)C4)C3)nc21 (centres undefined) | 11.4 | 4.4 | 0.4 (≈ 1.07 µM) | 10 | 0.1 (≈ 0.267 µM) | 0.4 (≈ 1.07 µM) | 1.6 (≈ 4.27 µM) | 1.6 (≈ 4.27 µM) | 200 | 58 | 0.8 (≈ 2.14 µM) | 8.5 | 0.1 (≈ 0.267 µM) | 0.025 (≈ 0.0668 µM) | 27 | 13 | 30 | 0.4 (≈ 1.07 µM) | 0.2 (≈ 0.534 µM) | 16 | ED50 (Staphylococcus aureus [10]): 3.6 mg/kg
